The target of assay [1] is Nitric oxide synthase 1 (Homo sapiens, UniProt P29475). The assay can be described thus: Inhibition of human neuronal NOS activity.
Assay [2] concerns the target T1, Nitric oxide synthase 3 (Homo sapiens, UniProt P29474).
T1 sequence (P29474 whole entry): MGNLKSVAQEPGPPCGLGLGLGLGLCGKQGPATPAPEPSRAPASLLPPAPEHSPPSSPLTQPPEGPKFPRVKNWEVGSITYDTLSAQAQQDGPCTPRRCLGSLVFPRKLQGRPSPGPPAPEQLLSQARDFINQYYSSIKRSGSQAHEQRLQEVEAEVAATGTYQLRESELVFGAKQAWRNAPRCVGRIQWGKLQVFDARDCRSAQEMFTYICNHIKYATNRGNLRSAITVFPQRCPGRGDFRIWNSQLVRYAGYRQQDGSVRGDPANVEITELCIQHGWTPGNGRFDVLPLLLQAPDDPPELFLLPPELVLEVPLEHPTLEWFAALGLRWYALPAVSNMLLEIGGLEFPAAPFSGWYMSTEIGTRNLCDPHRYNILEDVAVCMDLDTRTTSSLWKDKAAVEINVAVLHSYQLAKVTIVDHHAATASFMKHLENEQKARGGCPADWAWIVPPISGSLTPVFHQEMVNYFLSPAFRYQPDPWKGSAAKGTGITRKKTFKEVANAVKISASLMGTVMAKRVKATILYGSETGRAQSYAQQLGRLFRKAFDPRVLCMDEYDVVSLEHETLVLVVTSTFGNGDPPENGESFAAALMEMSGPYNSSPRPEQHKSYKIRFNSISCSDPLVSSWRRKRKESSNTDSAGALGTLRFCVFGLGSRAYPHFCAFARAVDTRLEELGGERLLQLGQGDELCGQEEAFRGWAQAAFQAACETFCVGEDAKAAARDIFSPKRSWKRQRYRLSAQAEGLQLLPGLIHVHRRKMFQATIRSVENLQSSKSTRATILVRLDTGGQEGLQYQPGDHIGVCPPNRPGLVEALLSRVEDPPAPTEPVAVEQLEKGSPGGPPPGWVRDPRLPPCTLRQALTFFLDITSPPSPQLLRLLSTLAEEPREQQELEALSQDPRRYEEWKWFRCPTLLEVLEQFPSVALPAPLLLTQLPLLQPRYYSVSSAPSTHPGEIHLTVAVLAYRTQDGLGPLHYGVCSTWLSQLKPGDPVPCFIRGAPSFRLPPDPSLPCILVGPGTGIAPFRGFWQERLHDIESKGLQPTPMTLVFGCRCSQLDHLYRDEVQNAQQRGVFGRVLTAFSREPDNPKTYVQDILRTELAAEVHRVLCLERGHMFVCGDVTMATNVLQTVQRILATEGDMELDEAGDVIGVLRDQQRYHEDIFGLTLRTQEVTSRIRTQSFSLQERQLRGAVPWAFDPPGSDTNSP
Nature of the assay: Inhibition of human endothelial NOS activity. The method, boiled down:
(§1)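 Human NOS isoform activity read out as conversion of [³H]L-arginine to [³H]L-citrulline. Percent inhibition was measured at 8–12 inhibitor concentrations to derive IC₅₀.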

The target of assay [3] is Nitric oxide synthase, inducible (Homo sapiens, UniProt P35228). Nature of the assay: Inhibition of human inducible NOS activity. The method, boiled down: as §1
Nitric oxide synthase, inducible (Homo sapiens, UniProt P35228), sequence (P35228 whole entry): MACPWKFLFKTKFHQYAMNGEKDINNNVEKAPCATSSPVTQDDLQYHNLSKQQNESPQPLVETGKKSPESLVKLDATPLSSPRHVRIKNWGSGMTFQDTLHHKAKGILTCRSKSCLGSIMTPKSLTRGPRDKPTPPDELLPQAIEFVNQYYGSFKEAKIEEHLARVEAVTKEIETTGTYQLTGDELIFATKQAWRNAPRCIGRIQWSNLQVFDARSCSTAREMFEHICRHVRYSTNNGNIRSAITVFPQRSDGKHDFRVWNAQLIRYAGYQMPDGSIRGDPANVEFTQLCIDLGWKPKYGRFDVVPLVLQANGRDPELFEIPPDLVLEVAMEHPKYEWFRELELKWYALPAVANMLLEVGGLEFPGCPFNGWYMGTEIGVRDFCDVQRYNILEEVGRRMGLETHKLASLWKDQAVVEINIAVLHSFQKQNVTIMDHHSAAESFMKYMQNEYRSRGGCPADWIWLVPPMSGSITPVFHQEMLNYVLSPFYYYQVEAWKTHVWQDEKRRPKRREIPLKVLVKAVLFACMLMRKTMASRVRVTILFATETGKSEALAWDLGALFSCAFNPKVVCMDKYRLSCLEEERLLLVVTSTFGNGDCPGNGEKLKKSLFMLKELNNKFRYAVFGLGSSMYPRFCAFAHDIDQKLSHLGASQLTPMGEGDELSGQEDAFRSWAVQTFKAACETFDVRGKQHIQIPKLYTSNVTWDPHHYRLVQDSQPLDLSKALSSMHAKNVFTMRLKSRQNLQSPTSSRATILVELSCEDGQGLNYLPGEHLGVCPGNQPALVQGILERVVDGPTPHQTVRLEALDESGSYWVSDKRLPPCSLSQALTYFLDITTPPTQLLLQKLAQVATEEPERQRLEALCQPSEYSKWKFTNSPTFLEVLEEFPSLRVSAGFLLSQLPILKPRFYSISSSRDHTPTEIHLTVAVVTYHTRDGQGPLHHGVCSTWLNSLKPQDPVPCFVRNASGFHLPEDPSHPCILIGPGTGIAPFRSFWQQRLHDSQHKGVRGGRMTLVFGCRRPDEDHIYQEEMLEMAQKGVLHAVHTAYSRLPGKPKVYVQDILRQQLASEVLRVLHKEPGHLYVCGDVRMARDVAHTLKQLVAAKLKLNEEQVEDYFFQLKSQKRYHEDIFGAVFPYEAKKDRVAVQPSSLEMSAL
Assay [4] is filed under the species Homo sapiens. The assay can be described thus: Selectivity for human nNOS over human eNOS. The essentials: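 Ratio of human eNOS IC₅₀ to human nNOS IC₅₀. Each IC₅₀ comes from radiolabelled arginine-to-citrulline conversion, with percent inhibition at 8–12 concentrations.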
The target in assay [5] is Nitric oxide synthase 1 (Rattus norvegicus, UniProt P29476). Nature of the assay: Inhibition of rat neuronal NOS activity.
Nitric oxide synthase 1 (Rattus norvegicus, UniProt P29476), sequence (P29476 whole entry): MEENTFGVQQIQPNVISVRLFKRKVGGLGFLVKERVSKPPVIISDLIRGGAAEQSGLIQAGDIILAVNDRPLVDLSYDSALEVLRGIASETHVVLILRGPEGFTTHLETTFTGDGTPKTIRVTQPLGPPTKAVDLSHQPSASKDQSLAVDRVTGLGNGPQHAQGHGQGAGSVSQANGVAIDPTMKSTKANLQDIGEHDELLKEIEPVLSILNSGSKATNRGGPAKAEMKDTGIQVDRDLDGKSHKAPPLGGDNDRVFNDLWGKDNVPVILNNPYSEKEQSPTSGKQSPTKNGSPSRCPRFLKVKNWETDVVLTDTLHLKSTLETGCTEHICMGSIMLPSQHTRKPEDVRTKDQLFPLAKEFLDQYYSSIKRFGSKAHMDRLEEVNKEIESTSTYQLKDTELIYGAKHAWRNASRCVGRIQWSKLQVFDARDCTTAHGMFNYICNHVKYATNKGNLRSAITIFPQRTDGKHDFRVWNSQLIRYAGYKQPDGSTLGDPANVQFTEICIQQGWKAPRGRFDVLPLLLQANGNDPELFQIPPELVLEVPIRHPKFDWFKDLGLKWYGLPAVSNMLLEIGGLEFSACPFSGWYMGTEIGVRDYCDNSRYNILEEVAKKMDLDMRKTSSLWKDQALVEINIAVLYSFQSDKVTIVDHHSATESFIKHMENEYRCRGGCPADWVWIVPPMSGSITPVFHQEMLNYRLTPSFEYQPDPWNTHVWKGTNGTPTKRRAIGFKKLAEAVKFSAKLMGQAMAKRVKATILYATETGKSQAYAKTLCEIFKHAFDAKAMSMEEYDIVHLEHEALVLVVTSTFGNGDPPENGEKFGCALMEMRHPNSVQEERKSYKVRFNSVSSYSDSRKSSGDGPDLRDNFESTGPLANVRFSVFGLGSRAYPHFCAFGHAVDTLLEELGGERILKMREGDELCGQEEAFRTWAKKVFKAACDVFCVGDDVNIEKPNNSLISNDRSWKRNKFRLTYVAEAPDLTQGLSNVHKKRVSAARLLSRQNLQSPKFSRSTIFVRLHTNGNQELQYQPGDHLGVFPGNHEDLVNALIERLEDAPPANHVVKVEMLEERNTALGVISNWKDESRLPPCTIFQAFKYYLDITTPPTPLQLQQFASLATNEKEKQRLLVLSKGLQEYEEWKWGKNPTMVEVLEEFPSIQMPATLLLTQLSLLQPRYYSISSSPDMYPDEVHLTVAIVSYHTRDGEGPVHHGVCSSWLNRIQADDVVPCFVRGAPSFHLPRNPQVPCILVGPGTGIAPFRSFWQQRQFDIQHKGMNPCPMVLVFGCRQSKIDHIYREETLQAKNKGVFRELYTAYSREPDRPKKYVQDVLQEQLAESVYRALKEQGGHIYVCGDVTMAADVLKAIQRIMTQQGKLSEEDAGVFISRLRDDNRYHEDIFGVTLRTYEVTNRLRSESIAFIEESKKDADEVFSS
Assay [6] addresses T2, Nitric oxide synthase 3 (Rattus norvegicus, UniProt Q62600).
T2 sequence (Q62600 whole entry): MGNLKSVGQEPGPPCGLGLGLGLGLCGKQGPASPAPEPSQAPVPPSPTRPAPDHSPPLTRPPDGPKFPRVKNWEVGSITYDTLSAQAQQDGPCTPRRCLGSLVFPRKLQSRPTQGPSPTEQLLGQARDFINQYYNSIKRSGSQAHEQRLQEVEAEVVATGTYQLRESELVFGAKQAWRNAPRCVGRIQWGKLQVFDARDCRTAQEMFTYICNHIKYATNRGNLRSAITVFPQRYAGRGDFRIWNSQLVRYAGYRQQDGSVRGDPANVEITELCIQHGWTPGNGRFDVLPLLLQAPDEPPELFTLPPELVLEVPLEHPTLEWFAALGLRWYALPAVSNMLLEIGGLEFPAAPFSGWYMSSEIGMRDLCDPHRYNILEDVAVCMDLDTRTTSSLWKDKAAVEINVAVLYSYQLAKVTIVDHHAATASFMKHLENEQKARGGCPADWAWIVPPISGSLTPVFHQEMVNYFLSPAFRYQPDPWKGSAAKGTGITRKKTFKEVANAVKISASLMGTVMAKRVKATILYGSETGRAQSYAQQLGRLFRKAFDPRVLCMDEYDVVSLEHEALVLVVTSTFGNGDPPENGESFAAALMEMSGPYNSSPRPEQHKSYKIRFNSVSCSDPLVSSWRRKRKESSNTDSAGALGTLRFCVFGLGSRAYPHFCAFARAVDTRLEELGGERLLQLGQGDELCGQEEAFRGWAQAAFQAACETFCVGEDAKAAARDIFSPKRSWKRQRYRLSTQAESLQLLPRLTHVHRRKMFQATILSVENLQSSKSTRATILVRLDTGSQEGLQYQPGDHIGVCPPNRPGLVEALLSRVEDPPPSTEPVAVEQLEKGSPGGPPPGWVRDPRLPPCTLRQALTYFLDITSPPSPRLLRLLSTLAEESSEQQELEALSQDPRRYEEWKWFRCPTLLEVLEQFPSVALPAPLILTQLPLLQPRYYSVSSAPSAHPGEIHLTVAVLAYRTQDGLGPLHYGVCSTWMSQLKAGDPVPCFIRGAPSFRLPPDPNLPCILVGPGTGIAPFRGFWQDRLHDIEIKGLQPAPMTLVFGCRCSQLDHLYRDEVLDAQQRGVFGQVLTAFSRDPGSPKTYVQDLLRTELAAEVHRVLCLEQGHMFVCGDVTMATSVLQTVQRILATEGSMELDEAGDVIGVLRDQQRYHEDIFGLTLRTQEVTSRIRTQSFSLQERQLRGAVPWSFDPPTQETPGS
Nature of the assay: Inhibition of rat endothelial NOS activity. The essentials: (§2)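 Rat NOS isoform activity read out as conversion of radiolabelled L-arginine to L-citrulline. Percent inhibition was measured in duplicate at 8–12 concentrations to give IC₅₀.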

The target in assay [7] is Nitric oxide synthase, inducible (Rattus norvegicus, UniProt Q06518). The assay can be described thus: Inhibition of rat inducible NOS activity. The method, boiled down:
as §2

The values below come from ChEMBL document CHEMBL1147215, “Novel 2-aminobenzothiazoles as selective neuronal nitric oxide synthase inhibitors” (Bioorg Med Chem Lett, 2007).

Nitric oxide synthase 1 (Homo sapiens, UniProt P29475), sequence (P29475 whole entry): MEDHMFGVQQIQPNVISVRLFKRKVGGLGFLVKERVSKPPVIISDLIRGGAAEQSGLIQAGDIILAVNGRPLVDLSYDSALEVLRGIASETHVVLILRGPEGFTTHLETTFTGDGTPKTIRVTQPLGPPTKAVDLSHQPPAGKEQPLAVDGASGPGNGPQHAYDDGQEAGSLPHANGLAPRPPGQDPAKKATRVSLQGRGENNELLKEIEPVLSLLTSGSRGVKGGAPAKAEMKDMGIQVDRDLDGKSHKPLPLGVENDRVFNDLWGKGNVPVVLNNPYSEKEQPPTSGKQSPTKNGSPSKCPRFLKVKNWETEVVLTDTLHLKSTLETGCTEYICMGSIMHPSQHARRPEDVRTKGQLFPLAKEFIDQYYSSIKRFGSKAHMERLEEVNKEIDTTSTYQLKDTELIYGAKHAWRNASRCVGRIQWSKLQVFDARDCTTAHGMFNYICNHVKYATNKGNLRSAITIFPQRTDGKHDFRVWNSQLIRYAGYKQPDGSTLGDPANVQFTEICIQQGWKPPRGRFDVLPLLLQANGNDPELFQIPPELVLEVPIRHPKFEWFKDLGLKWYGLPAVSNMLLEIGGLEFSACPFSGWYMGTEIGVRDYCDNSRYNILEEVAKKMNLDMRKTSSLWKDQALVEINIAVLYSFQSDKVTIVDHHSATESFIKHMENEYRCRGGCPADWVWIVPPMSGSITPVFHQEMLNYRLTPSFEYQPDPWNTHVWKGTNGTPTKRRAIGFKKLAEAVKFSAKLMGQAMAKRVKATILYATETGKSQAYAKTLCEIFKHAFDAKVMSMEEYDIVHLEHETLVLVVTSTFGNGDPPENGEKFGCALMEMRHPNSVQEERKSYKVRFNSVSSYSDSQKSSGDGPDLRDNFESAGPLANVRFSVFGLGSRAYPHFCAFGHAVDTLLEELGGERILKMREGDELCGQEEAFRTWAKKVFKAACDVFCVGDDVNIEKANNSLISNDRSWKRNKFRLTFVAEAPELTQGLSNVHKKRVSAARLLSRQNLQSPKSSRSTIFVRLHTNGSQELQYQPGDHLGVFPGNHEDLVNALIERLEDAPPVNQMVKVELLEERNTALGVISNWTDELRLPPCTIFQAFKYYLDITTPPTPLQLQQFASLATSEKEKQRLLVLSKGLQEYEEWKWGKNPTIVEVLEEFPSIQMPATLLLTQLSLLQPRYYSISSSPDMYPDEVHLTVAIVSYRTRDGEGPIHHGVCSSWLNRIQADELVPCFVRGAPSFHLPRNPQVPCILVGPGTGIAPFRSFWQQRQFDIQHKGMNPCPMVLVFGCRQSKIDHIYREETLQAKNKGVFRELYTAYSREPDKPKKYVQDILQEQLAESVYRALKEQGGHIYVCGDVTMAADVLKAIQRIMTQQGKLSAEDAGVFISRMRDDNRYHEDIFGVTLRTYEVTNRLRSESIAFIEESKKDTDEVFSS

For `N=C(Nc1ccc2nc(NC3CCN(Cc4ccc(F)cc4)CC3)sc2c1)c1cccs1`, the IC50 (as a rule, the concentration that gives 50% inhibition) was 0.2 µM in assay [1], 8 µM in assay [2] and 14 µM in assay [3]. Moreover, the Ratio IC50 in assay [4] came out at 40.

In the case of `N=C(Nc1ccc2sc(NC3CCN(Cc4ccccc4)CC3)nc2c1)c1cccs1`, in assay [4], the Ratio IC50 was 40.

For `N=C(Nc1ccc2sc(NC3CCN(Cc4ccc(F)cc4)CC3)nc2c1)c1cccs1`, the IC50 in assay [1] turned out to be 0.8 µM; in assay [2], 13 µM; in assay [3], 91 µM. In assay [4], the Ratio IC50 turned out to be 16.

Take `COc1ccc(CN2CCC(Nc3nc4ccc(NC(=N)c5cccs5)cc4s3)CC2)cc1`: the Ratio IC50 in assay [4] turned out to be 28.

On to `NC(=Nc1ccc2sc(NC3CCN(Cc4ccccc4)CC3)nc2c1)c1cccs1`, for which the IC50 in assay [1] was 0.4 µM; in assay [2] it was 16 µM; in assay [3] it was 48 µM.

Regarding `N=C(Nc1ccc2nc(NC3CCN(CCc4cnc[nH]4)CC3)sc2c1)c1cccs1`, in assay [4], the Ratio IC50 stood at 2.

Take `N=C(Nc1ccc2nc(N)sc2c1)c1cccs1`: the IC50 in assay [1] came out at 0.2 µM; in assay [2] it was 2.9 µM; in assay [3], 25 µM. In addition, the Ratio IC50 in assay [4] worked out at 18.

In the case of `COc1cccc(CN2CCC(Nc3nc4ccc(N=C(N)c5cccs5)cc4s3)CC2)c1`, the IC50 is 0.1 µM in assay [1]; 3.8 µM in assay [2]; > 100 µM in assay [3]; 6.7 µM in assay [5]; 1.3 µM in assay [6]; 19 µM in assay [7].

Turning to `N=C(Nc1ccc2sc(NCCN3CCOCC3)nc2c1)c1cccs1`, the IC50 in assay [1] was determined as 1.3 µM; in assay [2], 12 µM; in assay [3], 141 µM. Moreover, the Ratio IC50 in assay [4] is 9.

On to `NC(=Nc1ccc2nc(NC3CCN(CCc4cnc[nH]4)CC3)sc2c1)c1cccs1`, for which the IC50 is 0.3 µM in assay [1]; 0.7 µM in assay [2]; 6 µM in assay [3]; 4.8 µM in assay [5]; 4.6 µM in assay [6]; 26 µM in assay [7].

On to `N=C(Nc1ccc2nc(NC3CCN(Cc4ccccc4)CC3)sc2c1)c1cccs1`, for which the concentration for half-maximal inhibition (IC50) in assay [1] worked out at 0.5 µM; in assay [2], 6 µM; in assay [3] it was 14 µM; in assay [5] it was 0.09 µM; in assay [6] it was 12.5 µM; in assay [7] it was 36 µM. Moreover, in assay [4], the Ratio IC50 amounted to 12.

Consider `CCSC(N)=Nc1ccc2sc(N)nc2c1`, for which the IC50 stood at 4.6 µM in assay [1], 12 µM in assay [2] and 97 µM in assay [3].

For `N=C(Nc1ccc2sc(N)nc2c1)c1cccs1`, the IC50 came out at 0.2 µM in assay [1], 2.3 µM in assay [2] and 79 µM in assay [3]. In assay [4], the Ratio IC50 was 13.

Consider `COc1cccc(CN2CCC(Nc3nc4ccc(NC(=N)c5cccs5)cc4s3)CC2)c1`, for which the Ratio IC50 in assay [4] stood at 27.

With `COC(=O)c1ccc(CN2CCC(Nc3nc4ccc(N=C(N)c5cccs5)cc4s3)CC2)cc1`, the IC50 in assay [1] was 0.3 µM; in assay [2], 5.2 µM; in assay [3], > 100 µM.

As for `CN1CCCC1CCNc1nc2cc(NC(=N)c3cccs3)ccc2s1` (racemic), the IC50 in assay [1] is 0.03 µM; in assay [2], 1.6 µM; in assay [3], 15 µM. Moreover, the Ratio IC50 in assay [4] was 53.

`N=C(Nc1ccc2nc(NC3CCN(Cc4ccc(C(=O)O)cc4)CC3)sc2c1)c1cccs1`: the IC50 in assay [1] is 5.1 µM; in assay [2], 59 µM; in assay [3] it was > 100 µM. The Ratio IC50 in assay [4] came out at 12.

In the case of `N=C(Nc1ccc2sc(NCCc3ccccn3)nc2c1)c1cccs1`, the IC50 was 1.1 µM in assay [1], 6 µM in assay [2] and 139 µM in assay [3]. In addition, the Ratio IC50 in assay [4] is 5.

For `N=C(Nc1ccc2nc(NCCc3ccc(Br)cc3)sc2c1)c1cccs1`, the IC50 in assay [1] was found to be 4.4 µM; in assay [2], 2.1 µM; in assay [3], 75 µM; in assay [5], 4.7 µM; in assay [6] it was 5.2 µM. Also, in assay [4], the Ratio IC50 stood at 0.5.

Turning to `N=C(Nc1ccc2nc(NCCN3CCOCC3)sc2c1)c1cccs1`, the IC50 in assay [1] amounted to 0.2 µM; in assay [2], 1.5 µM; in assay [3], 37 µM; in assay [6], 9.1 µM; in assay [7], 44 µM.

As to `COc1ccc(CN2CCC(Nc3nc4ccc(N=C(N)c5cccs5)cc4s3)CC2)cc1`, the IC50 in assay [1] was determined as 0.2 µM; in assay [2], 5.7 µM; in assay [3] it was 9 µM.

Take `CCSC(=N)Nc1ccc2sc(N)nc2c1`: the Ratio IC50 in assay [4] is 3.

For `N=C(Nc1ccc2nc(NC3CCOCC3)sc2c1)c1cccs1`, the IC50 in assay [1] turned out to be 2 µM; in assay [2], 16 µM; in assay [3], 64 µM. In addition, the Ratio IC50 in assay [4] was 8.

For the compound `CCSC(=N)Nc1ccc2nc(N)sc2c1`, the IC50 in assay [1] was 1.4 µM; in assay [2] it was 9.2 µM; in assay [3] it was 46 µM. Moreover, the Ratio IC50 in assay [4] was 7.

`COC(=O)c1ccc(CN2CCC(Nc3nc4ccc(NC(=N)c5cccs5)cc4s3)CC2)cc1`: the Ratio IC50 in assay [4] is 18.

Consider `N=C(Nc1ccc2nc(NCCc3ccccn3)sc2c1)c1cccs1`, for which the IC50 in assay [1] was found to be 1.3 µM; in assay [2] it was 0.9 µM; in assay [3] it was 13 µM; in assay [5], 0.05 µM; in assay [6], 3.4 µM; in assay [7], 25 µM. Besides, in assay [4], the Ratio IC50 is 1.
